In ChEMBL document CHEMBL1129929, “Analogues of methotrexate in rheumatoid arthritis. 1. Effects of 10-deazaaminopterin analogues on type II collagen-induced arthritis in mice” (J Med Chem, 1997):

Columns and labels:
[1] = Concentration required to inhibit the growth of chang liver cells; format: functional; conditions: Homo sapiens
[2] = tested on: L1210; assay: Concentration required to inhibit the growth of L1210 cells; format: functional, cell-based; conditions: Mus musculus
[3] = tested on: Mus musculus; assay: Incidence of disease(mouse type II collagen arthritis) was scored as the percentage of animals within each experimental group that exhibited joint or limb inflammation on day 30 at intraperitoneal of dose 2.5 mg/kg; format: functional
How it was run: (§1)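 DBA/1 mice were immunized with bovine type II collagen (modified Courtenay method), with a collagen booster on day 21. Compounds were given ip starting 2 days before the first collagen challenge and every 2 days thereafter. Incidence was the percentage of animals per group with joint or limb inflammation, scored on days 23, 30, 37 and 44.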

[4] = tested on: Mus musculus; assay: Incidence of disease(mouse type II collagen arthritis) was scored as the percentage of animals within each experimental group that exhibited joint or limb inflammation on day 30 at intraperitoneal of dose 5 mg/kg; format: functional; how it was run: as §1
[5] = tested on: Mus musculus; assay: Incidence of disease(mouse type II collagen arthritis) was scored as the percentage of animals within each experimental group that exhibited joint or limb inflammation on day 37 at intraperitoneal of dose 1.25 mg/kg; format: functional; how it was run: as §1
[6] = tested on: Mus musculus; assay: Incidence of disease(mouse type II collagen arthritis) was scored as the percentage of animals within each experimental group that exhibited joint or limb inflammation on day 37 at intraperitoneal of dose 12 mg/kg; format: functional; how it was run: as §1
[7] = tested on: Mus musculus; assay: Incidence of disease(mouse type II collagen arthritis) was scored as the percentage of animals within each experimental group that exhibited joint or limb inflammation on day 23 at intraperitoneal dose of 1.25 mg/kg; format: functional; how it was run: as §1
[8] = tested on: Mus musculus; assay: Incidence of disease(mouse type II collagen arthritis) was scored as the percentage of animals within each experimental group that exhibited joint or limb inflammation on day 23 at intraperitoneal dose of 5 mg/kg; format: functional; how it was run: as §1
[9] = tested on: Mus musculus; assay: Incidence of disease(mouse type II collagen arthritis) was scored as the percentage of animals within each experimental group that exhibited joint or limb inflammation on day 23 at intraperitoneal of dose 12 mg/kg; format: functional; how it was run: as §1
[10] = tested on: Mus musculus; assay: Incidence of disease(mouse type II collagen arthritis) was scored as the percentage of animals within each experimental group that exhibited joint or limb inflammation on day 30 at intraperitoneal of dose 1.25 mg/kg; format: functional; how it was run: as §1
[11] = tested on: Mus musculus; assay: Incidence of disease(mouse type II collagen arthritis) was scored as the percentage of animals within each experimental group that exhibited joint or limb inflammation on day 30 at intraperitoneal of dose 12 mg/kg; format: functional; how it was run: as §1
[12] = tested on: Mus musculus; assay: Tested for antiinflammatory activity on mouse type II collagen arthritis as Paw swelling* of all animals in each group on day 23 at intraperitoneal dose of 1.25 mg/kg; format: functional
How it was run: (§2)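 DBA/1 mice immunized with bovine type II collagen (Courtenay method, modified), antigen booster at day 21. Compounds given ip from 2 days before the first collagen challenge, then every 2 days. Hind paw dimensions (mm) measured for both limbs of all animals, expressed as mean ± SD. Eight mice per dose; untreated controls pooled from four experiments (48 animals).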

[13] = tested on: Mus musculus; assay: Tested for antiinflammatory activity on mouse type II collagen arthritis as Paw swelling* of all animals in each group on day 44 at intraperitoneal dose of 12 mg/kg; format: functional; how it was run: as §2
[14] = tested on: Mus musculus; assay: Tested for antiinflammatory activity on mouse type II collagen arthritis as Paw swelling* of all animals in each group on day 44 at intraperitoneal dose of 5 mg/kg; format: functional; how it was run: as §2
[15] = tested on: Mus musculus; assay: Tested for antiinflammatory activity on mouse type II collagen arthritis as Paw swelling* of all animals in each group on day 30 at intraperitoneal dose of 1.25 mg/kg; format: functional; how it was run: as §2
[16] = tested on: Mus musculus; assay: Tested for antiinflammatory activity on mouse type II collagen arthritis as Paw swelling* of all animals in each group on day 30 at intraperitoneal dose of 12 mg/kg; format: functional; how it was run: as §2
[17] = tested on: Mus musculus; assay: Tested for antiinflammatory activity on mouse type II collagen arthritis as Paw swelling* of all animals in each group on day 23 at intraperitoneal dose of 2.25 mg/kg; format: functional; how it was run: as §2
[18] = tested on: Mus musculus; assay: Tested for antiinflammatory activity on mouse type II collagen arthritis as Paw swelling* of all animals in each group on day 23 at intraperitoneal dose of 5 mg/kg; format: functional; how it was run: as §2
[19] = tested on: Mus musculus; assay: Tested for antiinflammatory activity on mouse type II collagen arthritis as Paw swelling* of all animals in each group on day 23 at intraperitoneal dose of 12 mg/kg; format: functional; how it was run: as §2
[20] = tested on: Mus musculus; assay: Incidence of disease(mouse type II collagen arthritis) was scored as the percentage of animals within each experimental group that exhibited joint or limb inflammation on day 37 at intraperitoneal of dose 2.5 mg/kg; format: functional; how it was run: as §1
[21] = tested on: Mus musculus; assay: Incidence of disease(mouse type II collagen arthritis) was scored as the percentage of animals within each experimental group that exhibited joint or limb inflammation on day 37 at intraperitoneal of dose 5 mg/kg; format: functional; how it was run: as §1
[22] = tested on: Mus musculus; assay: Incidence of disease(mouse type II collagen arthritis) was scored as the percentage of animals within each experimental group that exhibited joint or limb inflammation on day 44 at intraperitoneal of dose 1.25 mg/kg; format: functional; how it was run: as §1
[23] = tested on: Mus musculus; assay: Incidence of disease(mouse type II collagen arthritis) was scored as the percentage of animals within each experimental group that exhibited joint or limb inflammation on day 44 at intraperitoneal of dose 12 mg/kg; format: functional; how it was run: as §1
[24] = tested on: Mus musculus; assay: Incidence of disease(mouse type II collagen arthritis) was scored as the percentage of animals within each experimental group that exhibited joint or limb inflammation on day 44 at intraperitoneal of dose 5 mg/kg; format: functional; how it was run: as §1
[25] = tested on: Mus musculus; assay: Tested for antiinflammatory activity on mouse type II collagen arthritis as Paw swelling* of all animals in each group onn day 44 at intraperitoneal dose of 2.25 mg/kg; format: functional; how it was run: as §2
[26] = tested on: Mus musculus; assay: Tested for antiinflammatory activity on mouse type II collagen arthritis as Paw swelling* of all animals in each group on day 30 at intraperitoneal dose of 2.25 mg/kg; format: functional; how it was run: as §2
[27] = tested on: Mus musculus; assay: Tested for antiinflammatory activity on mouse type II collagen arthritis as Paw swelling* of all animals in each group on day 30 at intraperitoneal dose of 5 mg/kg; format: functional; how it was run: as §2
[28] = tested on: Mus musculus; assay: Tested for antiinflammatory activity on mouse type II collagen arthritis as Paw swelling* of all animals in each group on day 37 at intraperitoneal dose of 12 mg/kg; format: functional; how it was run: as §2
[29] = tested on: Mus musculus; assay: Tested for antiinflammatory activity on mouse type II collagen arthritis as Paw swelling* of all animals in each group on day 37 at intraperitoneal dose of 2.25 mg/kg; format: functional; how it was run: as §2
[30] = tested on: Mus musculus; assay: Tested for antiinflammatory activity on mouse type II collagen arthritis as Paw swelling* of all animals in each group on day 37 at intraperitoneal dose of 5 mg/kg; format: functional; how it was run: as §2
[31] = tested on: Mus musculus; assay: Incidence of disease(mouse type II collagen arthritis) was scored as the percentage of animals within each experimental group that exhibited joint or limb inflammation on day 23 at intraperitoneal dose of 2.5 mg/kg; format: functional; how it was run: as §1
[32] = tested on: Mus musculus; assay: Incidence of disease(mouse type II collagen arthritis) was scored as the percentage of animals within each experimental group that exhibited joint or limb inflammation on day 44 at intraperitoneal of dose 2.5 mg/kg; format: functional; how it was run: as §1

CCC(Cc1cnc2nc(N)nc(N)c2n1)c1ccc(C(=O)NC(CCC(=O)O)C(=O)O)cn1 (configuration not stated)
IC50 [1]: 35 nM | IC50 [2]: 268 nM | Animals [3]: 25% | Animals [4]: 63% | Animals [5]: 75% | Animals [6]: 88% | Animals [7]: 12% | Animals [8]: 12% | Animals [9]: 12% | Animals [10]: 38% | Animals [11]: 25% | Paw swelling [12]: 2.17 mm | Paw swelling [13]: 2.86 mm | Paw swelling [14]: 3.09 mm | Paw swelling [15]: 2.24 mm | Paw swelling [16]: 2.2 mm | Paw swelling [17]: 2.15 mm | Paw swelling [18]: 2.15 mm | Paw swelling [19]: 2.21 mm | Animals [20]: 75% | Animals [21]: 75% | Animals [22]: 100% | Animals [23]: 100% | Animals [24]: 88% | Paw swelling [25]: 2.75 mm | Paw swelling [26]: 2.18 mm | Paw swelling [27]: 2.32 mm | Paw swelling [28]: 2.59 mm | Paw swelling [29]: 2.75 mm | Paw swelling [30]: 2.56 mm | Animals [31]: 0% | Animals [32]: 75%
